# Active and inactive are the calls of the source. The rule behind the calls is not given here.
# How the values were obtained:
# HSP90 and hnRNPA2/B1 [1] = molecular target: T1, HSP90 and hnRNPA2/B1 (Homo sapiens, UniProt P08238+P22626); test: Inhibition of HSP90/hnRNPA2/B1 in human CL1-5 cells assessed as reduction of slug expression at 0.25 ug/ml up to 5 hrs by Western blotting analysis; format: cell-based
# In short: (§1)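 CL1-5 or CL152 cells exposed to a range of concentrations for 5 h; Slug (and E-cadherin) detected by Western blot with β-actin as loading control; representative of three experiments.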
# HSP90 and hnRNPA2/B1 [2] = molecular target: T1, HSP90 and hnRNPA2/B1; test: Inhibition of HSP90/hnRNPA2/B1 in human CL1-5 cells assessed as reduction of slug expression at >0.5 ug/ml after 24 hrs by Western blotting analysis; format: cell-based
# CL1-5 [3] = test: Binding affinity to HSP70 in human CL1-5 cell lysate after 1 hr by affinity chromatographic analysis; format: cell-free
# In short: (§2)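 CL1-5 lysate (10 mg protein; Tris pH 8.0 lysis buffer) held with or without 1 mM free ligand for 1 h, then loaded at 4 °C onto Sepharose 4B carrying the coupled ligand, with uncoupled beads as control. Washed with T buffer, eluted with 4 M urea/1 M NaCl; flow-through, wash and eluate probed by Western blot for HSP90, hnRNP A2/B1, HSP70 and β-actin.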
# HSP90 and hnRNPA2/B1 [4] = molecular target: T1, HSP90 and hnRNPA2/B1; test: Binding affinity to HSP90/hnRNPA2/B1 in human CL1-5 cell lysate after 1 hr by affinity chromatographic analysis; format: cell-free; in short: as §2
# HSP90 and hnRNPA2/B1 [5] = molecular target: T1, HSP90 and hnRNPA2/B1; test: Inhibition of HSP90/hnRNPA2/B1 in human CL1-5 cells; format: cell-based
# HSP90 and hnRNPA2/B1 [6] = molecular target: T1, HSP90 and hnRNPA2/B1; test: Inhibition of HSP90/hnRNPA2/B1 in human CL152 cells assessed as upregulation of E-cadherin expression after 5 hrs by Western blotting analysis; format: cell-based
# HSP90 and hnRNPA2/B1 [7] = molecular target: T1, HSP90 and hnRNPA2/B1; test: Inhibition of HSP90/hnRNPA2/B1 in human CL1-5 cells assessed as reduction of slug expression at >0.5 ug/ml up to 5 hrs by Western blotting analysis; format: cell-based; in short: as §1
# HSP90 and hnRNPA2/B1 [8] = molecular target: T1, HSP90 and hnRNPA2/B1; test: Inhibition of HSP90/hnRNPA2/B1 in human PC9 cells assessed as reduction of slug expression at 0.5 ug/ml after 5 hrs by Western blotting analysis; format: cell-based; conditions: PC-9
# HSP90 and hnRNPA2/B1 [9] = molecular target: T1, HSP90 and hnRNPA2/B1; test: Inhibition of HSP90/hnRNPA2/B1 in human CL1-5 cells assessed as upregulation of E-cadherin expression after 0.5 to 2 hrs by Western blotting analysis; format: cell-based
# Mus musculus = test: Toxicity in Balb/c nu/nu mouse xenografted with human CL1-5 cells at 10 mg/kg, ip qd administered 3 times per week measured 2 times per week for 28 days; format: organism-based; design: dose 10 mg/kg, route intraperitoneal; conditions: in vivo, 672 h
# In short: (§3)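 Six-week-old male BALB/c nu/nu mice (SPF) given 1 × 10^6 CL1-5 cells s.c. in the right flank; at 100 mm^3 tumor volume (5–8 days), six mice per group randomized to compound 10 mg/kg/day or vehicle i.p. three times weekly. Volume from calipers as 0.5W²L; tumor volume and body weight recorded twice weekly.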
# CL1-5 [10] = test: Antitumor activity against human CL1-5 cells xenografted in Balb/c nu/nu mouse assessed as orthotopic tumor growth inhibition at 10 mg/kg/day, ip administered 3 times per week measured 2 times per week for 28 days; format: functional, organism-based
# In short: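 CL1-5 cells inoculated into the pleural cavity of 6-week-old BALB/c nu/nu mice (n = 6 per group); i.p. dosing with compound or DMSO vehicle three times weekly from day 5. At 28 days mice killed by CO2, organs formalin-fixed; tumor volume in excised lungs and metastatic nodule counts taken, mean ± SD of six mice.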
# CL1-5 [11] = test: Antitumor activity against human CL1-5 cells xenografted in Balb/c nu/nu mouse assessed as subcutaneously implanted tumor growth inhibition at 10 mg/kg/day, ip administered 3 times per week measured 2 times per week for 28 days; format: functional, organism-based; in short: as §3
# CL1-5 [12] = test: Reduction of filopodia formation in human CL1-5 cells at 0.1 to 0.75 ug/ml by immunofluorescence staining-based microscopic analysis; format: functional, cell-based
# HSP90 and hnRNPA2/B1 [13] = molecular target: T1, HSP90 and hnRNPA2/B1; test: Inhibition of HSP90/hnRNPA2/B1 in human CL1-5 cells assessed as reduction of slug expression at 0.5 ug/ml after 2 hrs by Western blotting analysis; format: cell-based
# In short: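 CL1-5 cells exposed to 0.5 μg/mL for 0.5, 1 or 2 h; Slug in cell extracts detected by Western blot with β-actin as loading control; representative of three experiments.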
# HSP90 and hnRNPA2/B1 [14] = molecular target: T1, HSP90 and hnRNPA2/B1; test: Inhibition of HSP90/hnRNPA2/B1 in human CL152 cells assessed as reduction of slug expression at 0.5 ug/ml after 5 hrs by Western blotting analysis; format: cell-based; in short: as §1
# CL1-5 [15] = test: Antimigratory activity against human CL1-5 cells assessed as reduction of cell migration at 0.25 ug/ml after 1 to 12 hrs by wound healing assay relative to control; format: functional, cell-based
# In short: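 Cells grown to near-confluence in 6 cm dishes, monolayer scratched with a pipet tip, debris washed off with PBS; incubated at 37 °C and photographed at 0, 4, 8 and 12 h. Cells migrating into the cell-free zone counted. Triplicate samples, at least three independent experiments, mean ± SD.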
# CL1-5 [16] = test: Antiinvasive activity against human CL1-5 cells after 20 hrs by matrigel-coated transwell assay; format: functional, cell-based
# In short: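 Transwell chambers (8 μm pores) coated with 5 μg/mL Matrigel; 2.5 × 10^4 cells seeded on top in medium with 10% NuSerum; after 20 h, cells reaching the lower side fixed in methanol, stained with 50 μg/mL propidium iodide and quantified by image analysis. Triplicate samples; mean ± SD of three independent experiments.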
# T1 sequence (P08238 whole entry, looked up): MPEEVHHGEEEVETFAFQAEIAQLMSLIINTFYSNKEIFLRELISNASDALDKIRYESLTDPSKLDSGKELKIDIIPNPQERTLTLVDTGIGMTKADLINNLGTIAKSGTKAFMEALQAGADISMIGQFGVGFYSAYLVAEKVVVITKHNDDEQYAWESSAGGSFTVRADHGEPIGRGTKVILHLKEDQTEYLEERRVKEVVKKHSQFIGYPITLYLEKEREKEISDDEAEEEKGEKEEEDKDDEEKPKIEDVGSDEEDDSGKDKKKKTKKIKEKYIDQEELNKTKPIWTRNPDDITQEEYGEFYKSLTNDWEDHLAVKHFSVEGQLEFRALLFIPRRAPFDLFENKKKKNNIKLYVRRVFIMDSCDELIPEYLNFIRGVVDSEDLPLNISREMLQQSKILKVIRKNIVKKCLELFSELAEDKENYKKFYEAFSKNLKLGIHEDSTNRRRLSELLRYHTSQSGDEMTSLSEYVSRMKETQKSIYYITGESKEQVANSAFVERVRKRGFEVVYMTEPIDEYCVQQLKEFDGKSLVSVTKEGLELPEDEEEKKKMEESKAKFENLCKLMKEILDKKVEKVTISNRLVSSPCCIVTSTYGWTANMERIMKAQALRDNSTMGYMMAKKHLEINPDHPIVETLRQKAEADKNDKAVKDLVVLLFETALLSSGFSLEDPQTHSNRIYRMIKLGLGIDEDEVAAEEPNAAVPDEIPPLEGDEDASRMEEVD
# T1 sequence (P22626 whole entry, looked up): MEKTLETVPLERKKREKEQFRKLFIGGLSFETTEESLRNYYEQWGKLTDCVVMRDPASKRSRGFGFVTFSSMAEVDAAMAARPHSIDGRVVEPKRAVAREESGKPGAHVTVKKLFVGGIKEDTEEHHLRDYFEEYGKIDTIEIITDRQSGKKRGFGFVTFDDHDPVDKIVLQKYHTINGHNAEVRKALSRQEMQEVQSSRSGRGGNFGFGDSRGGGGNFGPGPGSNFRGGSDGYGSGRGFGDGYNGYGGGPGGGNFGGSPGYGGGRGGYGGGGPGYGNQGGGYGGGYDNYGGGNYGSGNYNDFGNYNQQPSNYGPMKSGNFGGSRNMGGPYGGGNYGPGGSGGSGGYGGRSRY
inhibition (HSP90 and hnRNPA2/B1 [1]),inhibition (HSP90 and hnRNPA2/B1 [2]),Activity (HSP90 and hnRNPA2/B1 [4]),IC50 (HSP90 and hnRNPA2/B1 [5]) [µg/mL],inhibition (HSP90 and hnRNPA2/B1 [6]),inhibition (HSP90 and hnRNPA2/B1 [7]),inhibition (HSP90 and hnRNPA2/B1 [8]),inhibition (HSP90 and hnRNPA2/B1 [9]),inhibition (HSP90 and hnRNPA2/B1 [13]),inhibition (HSP90 and hnRNPA2/B1 [14]),SMILES,Activity (CL1-5 [3]),Activity (Mus musculus),TGI (CL1-5 [10]),TGI (CL1-5 [11]),Activity (CL1-5 [12]),Activity (CL1-5 [15]),Activity (CL1-5 [16])
inactive,Active,Active,0.5,–,–,–,–,–,–,Cl.Cl.NCCOCCOCCOCCOc1ccc2c(CN3CCC(CO)CC3)cc3cc4c(cc3c2c1)OCO4,inactive,–,–,–,–,–,–
–,–,–,–,Dose-dependent effect,Active,Active,Dose-dependent effect,Active,Active,COc1ccc2c(CN3CCC(CO)CC3)cc3cc4c(cc3c2c1)OCO4,–,Non-toxic,Active,Active,Active,Active,Dose-dependent effect

# Reference: ChEMBL document CHEMBL3124922, “The antitumor agent PBT-1 directly targets HSP90 and hnRNP A2/B1 and inhibits lung adenocarcinoma growth and metastasis” (J Med Chem, 2014)
